Experimental data reported in ChEMBL document CHEMBL1773028, “Pentasaccharide resin glycosides from Ipomoea pes-caprae” (2011).
Activity calls are given as the source filed them. The calls are words filed in the database; no cut-off is given here.

What was measured:
[1] = system: NCI/ADR-RES; test: Reversal fold, ratio of IC50 for doxorubicin alone to IC50 for doxorubicin in presence of compound in human MCF7/ADR cells after 48 hrs by MTT assay; type: functional
Procedure, shortened: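 MCF-7/ADR cells seeded at 4.5 × 10^3 per well. Doxorubicin serially diluted 0.008–25 μg/mL, with or without 5 μg/mL sample; verapamil 5 μg/mL as positive control. MTT after 48 h. Doxorubicin IC50 computed relative to untreated cells (100%). RF = IC50 doxorubicin alone / IC50 with sample. Triplicate.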

[2] = system: NCI/ADR-RES; test: Cytotoxicity against multidrug-resistance human MCF7/ADR cells after 48 hrs by MTT assay; type: functional, cell-based
Procedure, shortened: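 MCF-7/ADR cells grown in DMEM with 10% FBS, trypsinized, seeded at 4.5 × 10^4 cells/mL and held 24 h at 37 °C, 5% CO2. Compounds added in DMSO over 400 to 1 μg/mL. MTT read-out after 48 h exposure. Triplicate.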

SMILES: CCCCCCCCCC(=O)O[C@H]1[C@H](O[C@@H]2[C@H]3OC(=O)CCCCCCCCC[C@H](CCCCC)O[C@@H]4O[C@H](C)[C@H](O)[C@H](O)[C@H]4O[C@H](O[C@H]2C)[C@@H]3O)O[C@@H](C)[C@H](O[C@@H]2O[C@@H](C)[C@H](OC(=O)[C@@H](C)CC)[C@@H](OC(=O)/C=C/c3ccccc3)[C@H]2O)[C@H]1O[C@@H]1O[C@@H](C)[C@H](O)[C@@H](O)[C@H]1O [PESCAPREIN XXIII]
- Ratio IC50 [1]: 2.9
- Activity [2]: inactive

SMILES: CCCCCCCCCC(=O)O[C@H]1[C@H](O[C@@H]2[C@H]3OC(=O)CCCCCCCCC[C@H](CCCCC)O[C@@H]4O[C@H](C)[C@H](O)[C@H](O)[C@H]4O[C@H](O[C@H]2C)[C@@H]3O)O[C@@H](C)[C@H](O[C@@H]2O[C@@H](C)[C@H](OC(=O)[C@@H](C)CC)[C@@H](O)[C@H]2OC(=O)/C=C/c2ccccc2)[C@H]1O[C@@H]1O[C@@H](C)[C@H](O)[C@@H](O)[C@H]1O [PESCAPREIN XXIV]
- Ratio IC50 [1]: 1.8
- Activity [2]: inactive

SMILES: CCCCCC(=O)O[C@H]1[C@H](O[C@@H]2[C@@H](O)[C@H]3OC(=O)CCCCCCCCC[C@H](CCCCC)O[C@@H]4O[C@H](C)[C@H](O)[C@H](O)[C@H]4O[C@@H]3O[C@H]2C)O[C@@H](C)[C@H](O[C@@H]2O[C@@H](C)[C@H](OC(=O)[C@@H](C)CC)[C@@H](OC(=O)/C=C/c3ccccc3)[C@H]2O)[C@H]1O[C@@H]1O[C@@H](C)[C@H](O)[C@@H](O)[C@H]1O [PESCAPREIN XXIX]
- Ratio IC50 [1]: 3.2
- Activity [2]: inactive

SMILES: CCCCCCCCCCCC(=O)O[C@H]1[C@H](O[C@@H]2[C@H]3OC(=O)CCCCCCCCC[C@H](CCCCC)O[C@@H]4O[C@H](C)[C@H](O)[C@H](O)[C@H]4O[C@H](O[C@H]2C)[C@@H]3O)O[C@@H](C)[C@H](O[C@@H]2O[C@@H](C)[C@H](OC(=O)[C@@H](C)CC)[C@@H](O)[C@H]2OC(=O)/C=C/c2ccccc2)[C@H]1O[C@@H]1O[C@@H](C)[C@H](O)[C@@H](O)[C@H]1O [PESCAPREIN XXI]
- Ratio IC50 [1]: 1.5
- Activity [2]: inactive

SMILES: CCCCCCCC(=O)O[C@H]1[C@H](O[C@@H]2[C@H]3OC(=O)CCCCCCCCC[C@H](CCCCC)O[C@@H]4O[C@H](C)[C@H](O)[C@H](O)[C@H]4O[C@H](O[C@H]2C)[C@@H]3O)O[C@@H](C)[C@H](O[C@@H]2O[C@@H](C)[C@H](OC(=O)[C@@H](C)CC)[C@@H](OC(=O)/C=C/c3ccccc3)[C@H]2O)[C@H]1O[C@@H]1O[C@@H](C)[C@H](O)[C@@H](O)[C@H]1O [PESCAPREIN XXVIII]
- Ratio IC50 [1]: 2.3
- Activity [2]: inactive

SMILES: CCCCC[C@H]1CCCCCCCCCC(=O)O[C@H]2[C@@H](O)[C@H](O[C@H]3[C@H](O1)O[C@H](C)[C@H](O)[C@@H]3O)O[C@@H](C)[C@@H]2O[C@@H]1O[C@@H](C)[C@H](O[C@@H]2O[C@@H](C)[C@H](OC(=O)[C@@H](C)CC)[C@@H](OC(=O)/C=C/c3ccccc3)[C@H]2O)[C@@H](O[C@@H]2O[C@@H](C)[C@H](O)[C@@H](O)[C@H]2O)[C@H]1OC(=O)[C@@H](C)CC [PESCAPREIN XXVII]
- Ratio IC50 [1]: 1.9
- Activity [2]: inactive

SMILES: CCCCCCCCCC(=O)O[C@H]1[C@H](O[C@@H]2[C@H]3OC(=O)CCCCCCCCC[C@H](CCCCC)O[C@@H]4O[C@H](C)[C@H](O)[C@H](O)[C@H]4O[C@H](O[C@H]2C)[C@@H]3O)O[C@@H](C)[C@H](O[C@@H]2O[C@@H](C)[C@H](OC(=O)C(C)C)[C@@H](OC(=O)/C=C/c3ccccc3)[C@H]2O)[C@H]1O[C@@H]1O[C@@H](C)[C@H](O)[C@@H](O)[C@H]1O [PESCAPREIN XXVI]
- Ratio IC50 [1]: 3.7
- Activity [2]: inactive

SMILES: CCCCCCCCCCCC(=O)O[C@H]1[C@H](O[C@@H]2[C@H]3OC(=O)CCCCCCCCC[C@H](CCCCC)O[C@@H]4O[C@H](C)[C@H](O)[C@H](O)[C@H]4O[C@H](O[C@H]2C)[C@@H]3O)O[C@@H](C)[C@H](O[C@@H]2O[C@@H](C)[C@H](OC(=O)C(C)C)[C@@H](OC(=O)/C=C/c3ccccc3)[C@H]2O)[C@H]1O[C@@H]1O[C@@H](C)[C@H](O)[C@@H](O)[C@H]1O [PESCAPREIN XXV]
- Ratio IC50 [1]: 2.1
- Activity [2]: inactive

SMILES: CCCCCCCCCC(=O)O[C@H]1[C@H](O[C@@H]2[C@@H](O)[C@H]3OC(=O)CCCCCCCCC[C@H](CCCCC)O[C@@H]4O[C@H](C)[C@H](O)[C@H](O)[C@H]4O[C@@H]3O[C@H]2C)O[C@@H](C)[C@H](O[C@@H]2O[C@@H](C)[C@H](O)[C@@H](OC(=O)[C@@H](C)CC)[C@H]2O)[C@H]1O[C@@H]1O[C@@H](C)[C@H](O)[C@@H](O)[C@H]1O [PESCAPREIN XXX]
- Ratio IC50 [1]: 2.3
- Activity [2]: inactive

SMILES: COc1ccc(CCN(C)CCCC(C#N)(c2ccc(OC)c(OC)c2)C(C)C)cc1OC (centres undefined) [VERAPAMIL]
- Ratio IC50 [1]: 21
